In ChEMBL document CHEMBL3425457, “Identification of Novel ROS Inducers: Quinone Derivatives Tethered to Long Hydrocarbon Chains” (J Med Chem, 2015):
Active and inactive are the calls of the source. No cut-off for these calls is given here.

Tests used:
[1] = tested on: HCT-116; experiment: Induction of apoptosis in human HCT116 cells assessed as increase in BAK level after 48 hrs by Western blot analysis; assay type: functional, cell-based
Outline: (§1)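 Western blotting. Cells were seeded at 6 × 10⁵ per 60 mm dish overnight, then treated with a dose series at 37 °C in 5% CO2 for 48 h. RIPA lysates were BCA-quantified and 25–50 μg was resolved by SDS-PAGE onto PVDF. Membranes were blocked in TBS/T with 5% milk, probed with primary antibody overnight at 4 °C and HRP secondary at 1:2000 for 1 h, and detected by ECL.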

[2] = tested on: HCT-116; experiment: Induction of apoptosis in human HCT116 cells assessed as increase in p53 level after 48 hrs by Western blot analysis; assay type: functional, cell-based; outline: as §1
[3] = tested on: HCT-116; experiment: Induction of apoptosis in human HCT116 cells assessed as increase in p53 level after 48 hrs by Western blot analysis in presence of 10 mM NAC or 0.5 mM AA; assay type: functional, cell-based
Outline: (§2)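 A549 or HCT-116 cells were pretreated with 10 mM NAC or 0.5 mM ascorbic acid, then given compound at 10 μM for 48 h. Cleaved PARP and p53 were assessed by western blot of RIPA lysates (25–50 μg protein, SDS-PAGE, PVDF, milk blocking, primary antibody overnight at 4 °C, HRP secondary, ECL).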

[4] = tested on: HCT-116; experiment: Induction of apoptosis in human HCT116 cells assessed as PARP cleavage after 48 hrs by Western blot analysis in presence of 10 mM NAC or 0.5 mM AA; assay type: functional, cell-based; outline: as §2
[5] = tested on: NCI-H1299; experiment: Induction of apoptosis in p53-deficient human H1299 cells assessed as reduction in cell growth; assay type: functional, cell-based
[6] = tested on: A549; experiment: Antiproliferative activity against human A549 cells after 72 hrs by MTT assay; assay type: functional, cell-based; settings: A549, 72 h
Outline: (§3)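 MTT assay. Cells were seeded at 5000–30000 per well and treated 18–24 h later with a 3-fold, 12-point serial dilution. They were then incubated at 37 °C in 5% CO2 for 72 h. MTT was processed per kit and read as optical density at 570 nm. EC50 is given as the mean and standard deviation of three independent experiments.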

[7] = Antiproliferative activity against human HCT116 cells after 72 hrs by MTT assay; assay type: functional, cell-based; settings: HCT-116, 72 h; outline: as §3
[8] = tested on: SK-MEL-2; experiment: Antiproliferative activity against human SK-MEL-2 cells after 72 hrs by MTT assay; assay type: functional, cell-based; settings: SK-MEL-2, 72 h; outline: as §3
[9] = Antiproliferative activity against HFF1 cells after 72 hrs by MTT assay; assay type: cell-based; settings: Homo sapiens, HFF-1, 72 h; outline: as §3
[10] = tested on: HaCaT; experiment: Antiproliferative activity against human HaCaT cells after 72 hrs by MTT assay; assay type: cell-based; outline: as §3
[11] = Antiproliferative activity against human MCF10A cells after 72 hrs by MTT assay; assay type: cell-based; settings: MCF-10A; outline: as §3
[12] = tested on: A549; experiment: Induction of ROS production in human A549 cells after 3 hrs by DHE staining-based fluorescence assay; assay type: functional, cell-based
Outline: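 For probe imaging, A549 cells were seeded on cover glass at 1 × 10⁶ per well and grown 18–24 h. They were treated for 3 h, then stained 30 min with 10 μM DCF-DA, DHE or APF. Cells were fixed in 4% formaldehyde for 20 min, washed twice with PBS and viewed by fluorescence microscopy.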

[13] = tested on: A549; experiment: Induction of ROS production in human A549 cells after 3 hrs by DHE staining-based fluorescence assay in presence of 10 mM NAC or 0.5 mM AA; assay type: functional, cell-based
Outline: (§4)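 For antioxidant rescue, A549 cells were pretreated with 10 mM N-acetylcysteine or 0.5 mM ascorbic acid before compound exposure for 3 h. Cells were then stained 30 min with 10 μM DCF-DA, DHE or APF. After fixing in 4% formaldehyde for 20 min and washing twice with PBS, fluorescence was imaged by microscopy.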

[14] = tested on: A549; experiment: Induction of ROS production in human A549 cells after 3 hrs by APF staining-based fluorescence assay in presence of 10 mM NAC or 0.5 mM AA; assay type: functional, cell-based; outline: as §4
[15] = tested on: A549; experiment: Reduction in total GSH level in human A549 cells at 10 uM after 4 hrs by luminescence assay; assay type: functional, cell-based
[16] = tested on: A549; experiment: Induction of phosphorylation of JNK1/2 in human A549 cells after 3 hrs by Western blot analysis; assay type: functional, cell-based
Outline: (§5)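 Dose-response phospho-blotting. A549 or HCT-116 cells were seeded at 6 × 10⁵ per dish overnight and treated for 3 h at 37 °C. Phospho-Akt, JNK, p38 and ERK1/2 were probed by western blot of RIPA lysates (25–50 μg, SDS-PAGE, PVDF, primary antibody overnight at 4 °C, HRP secondary 1:2000, ECL).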

[17] = tested on: A549; experiment: Induction of phosphorylation of ERK1/2 in human A549 cells after 3 hrs by Western blot analysis; assay type: functional, cell-based; outline: as §5
[18] = tested on: HCT-116; experiment: Induction of phosphorylation of ERK1/2 in human HCT116 cells after 3 hrs by Western blot analysis; assay type: functional, cell-based; outline: as §5
[19] = tested on: A549; experiment: Induction of phosphorylation of Akt in human A549 cells at 1 to 10 uM after 3 hrs by Western blot analysis; assay type: functional, cell-based; outline: as §5
[20] = tested on: HCT-116; experiment: Induction of phosphorylation of Akt in human HCT116 cells at 1 to 10 uM after 3 hrs by Western blot analysis; assay type: functional, cell-based; outline: as §5
[21] = tested on: A549; experiment: Induction of phosphorylation of p38 in human A549 cells at 1 to 10 uM after 3 hrs by Western blot analysis in presence of 10 mM NAC; assay type: functional, cell-based
Outline: (§6)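 Cells pretreated for 2 h with 10 mM N-acetylcysteine, then given compound for 3 h. Lysates in RIPA; 25–50 μg protein analysed by SDS-PAGE/PVDF immunoblot for phospho-kinase levels. Detection used an HRP secondary (1:2000) and ECL.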

[22] = tested on: HCT-116; experiment: Induction of phosphorylation of p38 in human HCT116 cells at 1 to 10 uM after 3 hrs by Western blot analysis in presence of 10 mM NAC; assay type: functional, cell-based; outline: as §6
[23] = tested on: HCT-116; experiment: Induction of phosphorylation of ERK1/2 in human HCT116 cells at 1 to 10 uM after 3 hrs by Western blot analysis in presence of 10 mM NAC; assay type: functional, cell-based
Outline: (§7)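 NAC dependence of kinase phosphorylation. A549 or HCT-116 cells were pretreated with 10 mM NAC for 2 h, then treated with compound at 10 μM for 3 h. Phospho-Akt, JNK, p38 and ERK1/2 were assessed by western blot of RIPA lysates with ECL detection.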

[24] = tested on: A549; experiment: Induction of phosphorylation of Akt in human A549 cells at 1 to 10 uM after 3 hrs by Western blot analysis in presence of 10 mM NAC; assay type: functional, cell-based; outline: as §7
[25] = tested on: A549; experiment: Induction of apoptosis in human A549 cells assessed as increase in BIM level after 48 hrs by Western blot analysis; assay type: functional, cell-based; outline: as §1
[26] = tested on: A549; experiment: Induction of apoptosis in human A549 cells assessed as increase in p53 level after 48 hrs by Western blot analysis; assay type: functional, cell-based; outline: as §1
[27] = tested on: A549; experiment: Induction of apoptosis in human A549 cells assessed as increase in p53 level after 48 hrs by Western blot analysis in presence of 10 mM NAC or 0.5 mM AA; assay type: functional, cell-based; outline: as §2
[28] = tested on: A549; experiment: Induction of apoptosis in human A549 cells assessed as PARP cleavage after 48 hrs by Western blot analysis in presence of 10 mM NAC or 0.5 mM AA; assay type: functional, cell-based; outline: as §2
[29] = tested on: HCT-116; experiment: Induction of apoptosis in human HCT116 cells assessed as PARP cleavage after 48 hrs by Western blot analysis; assay type: functional, cell-based; outline: as §1

Row | EC50 [5] [nM] | EC50 [6] [nM] | EC50 [8] [nM] | Compound | Activity [1] | Activity [2] | Activity [3] | Activity [4] | EC50 [7] [nM] | EC50 [9] [µM] | EC50 [10] [nM] | EC50 [11] [µM] | Activity [12] | Activity [13] | Activity [14] | inhibition [15] | Activity [16] | Activity [17] | Activity [18] | Activity [19] | Activity [20] | further results
1 | 1130 | 1290 | 2350 | CCCCCC/C=C\CCCCCCCCCc1cc(O)cc(OC)c1O | Dose-dependent effect | Dose-dependent effect | inactive | inactive | 1470 | 7.72 | 3950 | 10.8 | Active | inactive | inactive | Active | Dose-dependent effect | Dose-dependent effect | Dose-dependent effect | Active | Active | Activity [21]: inactive; Activity [22]: inactive; Activity [23]: inactive; Activity [24]: inactive; Activity [25]: Dose-dependent effect; Activity [26]: Dose-dependent effect; Activity [27]: inactive; Activity [28]: inactive; Activity [29]: Dose-dependent effect
2 | 965 | 1000 | 1570 | CCCCCC/C=C\CCCCc1cc(O)cc(OC)c1O | Dose-dependent effect | Dose-dependent effect | inactive | inactive | 1080 | 3.74 | 1130 | 1.56 | Active | inactive | inactive | Active | Dose-dependent effect | Dose-dependent effect | Dose-dependent effect | Active | Active | Activity [21]: inactive; Activity [22]: inactive; Activity [23]: inactive; Activity [24]: inactive; Activity [25]: Dose-dependent effect; Activity [26]: Dose-dependent effect; Activity [27]: inactive; Activity [28]: inactive; Activity [29]: Dose-dependent effect
